An excerpt weighted towards active compounds, which were near 3.1% of everything screened.
GPR7 antagonist – blocks human GPR7 receptor signaling; P48145; GPR7-expressing cells, fluorescence antagonist assay; inhibition, % at 4.4 µM; actives 1.1% (n = 290,000); in the data active means inhibition above about 16%, passing the limit was not always enough;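 further: cells stimulated with the agonist NPW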
Target sequence (P48145 whole entry, looked up): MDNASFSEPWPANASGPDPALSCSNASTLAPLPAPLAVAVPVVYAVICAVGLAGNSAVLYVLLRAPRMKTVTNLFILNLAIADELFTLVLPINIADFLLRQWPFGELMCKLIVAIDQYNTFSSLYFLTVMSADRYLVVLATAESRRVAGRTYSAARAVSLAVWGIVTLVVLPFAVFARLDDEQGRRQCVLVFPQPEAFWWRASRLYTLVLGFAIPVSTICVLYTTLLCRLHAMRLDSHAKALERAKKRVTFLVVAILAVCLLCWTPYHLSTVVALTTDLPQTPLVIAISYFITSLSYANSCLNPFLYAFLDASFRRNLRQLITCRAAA
GalR3 antag – antagonists of human GalR3 | HEK293 GalR3-CNG cAMP membrane potential fluorescence; galR3 body fused to GalR1 C-terminus | inhibition, % at 3 µM | actives 0.44% (n = 360,000);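 active means inhibition above the screen-wide average plus 3 SD, cut at about 13% in these data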;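 further: forskolin and galanin both at EC90 stimulate the cells; cAMP rise reported by CNG channel membrane potential dye signal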
Target sequence (O60755 1-299 limits assumed): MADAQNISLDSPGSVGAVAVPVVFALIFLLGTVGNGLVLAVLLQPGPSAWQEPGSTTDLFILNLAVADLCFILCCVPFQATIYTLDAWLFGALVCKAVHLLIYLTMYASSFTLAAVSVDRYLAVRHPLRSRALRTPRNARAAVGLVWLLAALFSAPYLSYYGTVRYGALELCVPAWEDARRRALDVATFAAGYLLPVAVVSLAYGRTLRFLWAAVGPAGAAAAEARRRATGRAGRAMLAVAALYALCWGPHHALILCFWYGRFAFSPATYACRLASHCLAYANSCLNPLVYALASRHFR
OX1R antag-1 – blocks the human orexin 1 receptor; AID 485270; inhibition, % at 6.6 µM; actives 1.8% (n = 330,000); OX1R-expressing cells, FRET antagonist read-out; in the data active means inhibition mostly above about 38%, no sharp cut-off; inactive means mostly below about 40%
CHO parental Ca – counter-screen for OX1R antagonists: effect in parental CHO cells. parental CHO-K1, ATP-induced calcium, Fluo-8 fluorescence. inhibition, % at 5.6 µM. actives 0.63% (n = 330,000). AID 463079;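 active means inhibition above that plate's mean sample inhibition plus 3 SD, cut at about 26% in these data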
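Material: parental CHO cells / Compound: single nominal dose of 5.6 µM per compound / Signal: Fluo-8 fluorescence / Replicates: singlicate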
OX1R antag-2 – antagonists of human orexin 1 receptor | O43613 | CHO/OX1R cells, Fluo-8 calcium fluorescence, orexin A | inhibition, % at 5 µM | actives 0.43% (n = 330,000) | AID 434989;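 active means inhibition above its plate's threshold, mean inhibition of all tested compounds on the plate plus 3 SD, cut at about 37% in these data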
Of the large screens only hits and unclear results are named; the others gave an inactive call.

COc1cccc(NC2=C(NCCO)C(=O)c3ccccc3C2=O)c1	OX1R antag-1 46
O=C(NCCO)/C(=C\c1ccc([N+](=O)[O-])o1)NC(=O)c1ccccc1	OX1R antag-1 65
COCc1cc(N2CCNC[C@@H]2C)ccc1N1CCS(=O)(=O)CC1	none (no result: GPR7 antagonist, OX1R antag-1, CHO parental Ca, OX1R antag-2)
O=C(Nc1ccc(Cl)c(Cl)c1)O/N=C/c1ccncc1	CHO parental Ca 31
COc1ccc(C(OCC(O)CNC(C)c2ccccc2)c2ccc(OC)cc2)cc1 (stereo not drawn)	none
COc1ccc(C(C(=O)NC2CCCCC2)N(Cc2ccco2)C(=O)c2ccccn2)c(OC)c1 (stereo not drawn)	none
O=C(O)c1ccccc1C(=O)OCCc1cc2ccccc2c(=O)o1	none (no result: GPR7 antagonist)
Cc1cc(/C=C(\C#N)c2nc3ccccc3[nH]2)c(C)n1C	none
COc1ccc(Sc2cccc(Cl)c2)c(C(=O)O)c1	none (no result: GPR7 antagonist, OX1R antag-1, CHO parental Ca, OX1R antag-2)
O=C(Nc1cccc(C(F)(F)F)c1)C1CCCN1S(=O)(=O)c1cccc2cccnc12 (stereo not drawn)	OX1R antag-1 91, OX1R antag-2 80
O=[N+]([O-])c1c(Nc2ccc(O)cc2)cc(N2CCOCC2)c2nonc12	none
COc1cccc(C2CC(=O)C3=C(C2)Nc2ccccc2N(C(=O)CCC(=O)O)C3c2ccc(F)cc2)c1 (stereo not drawn)	CHO parental Ca 99
CCOC(=O)N1CCN(c2nc(-c3cccs3)nc3ccccc23)CC1	OX1R antag-1 74
CCC(CC)C(=O)Nc1ccc(Sc2ccc([N+](=O)[O-])cc2)cc1	OX1R antag-1 41.1, OX1R antag-2 59.6
COc1cc(NC(=O)c2ccccc2-c2ccccc2)cc(OC)c1	OX1R antag-1 57
O=C(O)CC1(CC(=O)Nc2ccc3c(c2)OCCCO3)CCCCC1	none
CC[C@H](C)[C@H](NC(=O)c1ccc(Cl)cc1)C(=O)OCC(=O)c1ccc2c(c1)NC(=O)CO2	CHO parental Ca 83.0, OX1R antag-2 59.0
COc1ccc(-c2c(=O)n(OCc3ccccn3)c3ccccc3[n+]2[O-])cc1OC	OX1R antag-1 55
CCNC(=O)N1CCN(c2ccc(N3CCN(C(=O)NCC)[C@@H](C)C3)c(C)c2)[C@H](C)C1	none (no result: GPR7 antagonist, OX1R antag-1, CHO parental Ca, OX1R antag-2)
CCNC(=O)C1CCCN(C(=O)c2cc(C)oc2C)CC1 (stereo not drawn)	none (no result: GPR7 antagonist, OX1R antag-1, CHO parental Ca, OX1R antag-2)
O=C(NC1CCCCC1)C(C1CC1)n1c(=O)c(-c2ccccc2)nc2ccccc21 (stereo not drawn)	none (no result: GPR7 antagonist, OX1R antag-1, CHO parental Ca, OX1R antag-2)
Cc1cc(OC(F)F)ccc1NC(=O)Nc1ccc([N+](=O)[O-])cc1	GPR7 antagonist 41, CHO parental Ca 57
COCC(=O)N(C)[C@H]1C[C@H]2c3[nH]c4c(-c5ccccc5)cccc4c3CCN2C(=O)[C@H]1[C@H](C)O	none (no result: GPR7 antagonist, OX1R antag-1, CHO parental Ca, OX1R antag-2)
COc1ccc(CCN(C(=O)c2snc(C(N)=O)c2N)C(C)C(=O)NC2CCCCC2)cc1OC (stereo not drawn)	none
O=C(NCCN1C(=O)S/C(=C\c2ccc(OC(F)F)cc2)C1=O)C1=COCCO1	none (no result: GPR7 antagonist, GalR3 antag)
Cc1ccc(C)c(N2CCN(C(=O)CCS(=O)(=O)c3cccc4nonc34)CC2)c1	none
Cn1nc(-c2ccc(Cl)cc2)nc2c(=O)n(C)c(=O)nc1-2	OX1R antag-1 91 (no result: GalR3 antag)
C=CCC[C@@H](Cc1ccc(F)cc1)C(=O)OC[C@H]1CCCN1C(=O)[C@@H](CC=C)CC(=O)N[C@H](CO)Cc1ccccc1	none (no result: GPR7 antagonist)
CCCCn1c(N)c(Sc2ccccc2[N+](=O)[O-])c(=O)[nH]c1=O	OX1R antag-1 55
C=CCN1C=C(C(=O)OCC)C(=O)CC1	none (no result: GPR7 antagonist, OX1R antag-1, CHO parental Ca, OX1R antag-2)
Brc1ccc(C2=CC(c3cccs3)n3ncnc3N2)cc1 (stereo not drawn)	CHO parental Ca 41.3
CCOC(=O)c1cc(-c2cccc(O)c2)oc1C	none (no result: GPR7 antagonist, OX1R antag-1, CHO parental Ca, OX1R antag-2)
Clc1ccc(-c2nnc(CNC3CC3)o2)cc1	none
CC1CN(CC(O)COc2ccc(C(C)C)cc2)CC(C)O1 (stereo not drawn)	none
CCc1cccc2c(C(=O)C(NC(C)CC)c3ccccc3)c[nH]c12 (stereo not drawn)	none
CC(NC(=O)CN(c1cccc(C(F)(F)F)c1)S(=O)(=O)c1ccc(Cl)c([N+](=O)[O-])c1)c1ccccc1 (stereo not drawn)	GPR7 antagonist 46, CHO parental Ca 36
O=C(NCc1cccc(C(F)(F)F)c1)c1ccc2sc([C@@H]3O[C@H](CO)[C@@H](O)[C@H]3O)nc2c1	none (no result: GPR7 antagonist, OX1R antag-1, CHO parental Ca, OX1R antag-2)
Cc1ccc(/C=N/NC(=O)c2c(C)nc3ccc(Cl)cn23)cc1	none (no result: GPR7 antagonist, OX1R antag-1, CHO parental Ca, OX1R antag-2)
O=C(c1ccc(-c2ccc([N+](=O)[O-])cc2Cl)o1)N1CCOCC1	GPR7 antagonist 20.4
CCOC(=O)COn1c(=O)c(-c2ccc(OC)cc2)[n+]([O-])c2ccccc21	OX1R antag-1 46
COc1ccc(-c2ccc(=O)n(Cc3cccc([N+](=O)[O-])c3)n2)cc1	GPR7 antagonist 39.2
CCNc1ccc(S(=O)(=O)NCCN(C)C)cc1[N+](=O)[O-]	none
FC(F)(F)c1cnc(N2CCN(C(=S)NCc3ccccc3)CC2)c(Cl)c1	none
COc1ccc2[nH]c3c(c2c1)CCN1C(=O)C(CC(=O)NC/C=C(\C)CCC=C(C)C)C[C@H](C(=O)N2CCCCC2)[C@@]31C (stereo partly drawn)	OX1R antag-2 51.1 (no result: GPR7 antagonist, GalR3 antag)
O=C1COc2ccc(S(=O)(=O)CCC(=O)N3CCN(c4cccc(C(F)(F)F)c4)CC3)cc2N1	CHO parental Ca 38.1
Nc1nc(-c2ccccc2)[nH]c(=O)c1N=O	OX1R antag-1 58
O=C(Nc1nnc(-c2ccco2)o1)c1ccc([N+](=O)[O-])s1	OX1R antag-1 66.0
CCN(CC)c1ccc(C=C2C(=O)OC(c3ccccc3)OC2=O)cc1 (stereo not drawn)	none
S=C(NCC1CCCO1)N1CCN(c2cccc(Cl)c2)CC1 (stereo not drawn)	none
CC1(C)N=C(N)N=C(N)N1c1ccc(CCCCc2ccccc2)cc1	GalR3 antag 101 (no result: GPR7 antagonist, OX1R antag-1, CHO parental Ca, OX1R antag-2)
CCOC(=O)c1ccccc1NC(=O)Cn1c(-c2nonc2N)nc2ccccc21	GPR7 antagonist 21
C[C@H](O)[C@@H]1C(=O)N2CCc3c([nH]c4c(-c5ccccc5)cccc34)[C@@H]2C[C@@H]1N(C)C(=O)Nc1cccc2ccccc12	none (no result: GPR7 antagonist, OX1R antag-1, CHO parental Ca, OX1R antag-2)
Cc1cc(/C=C2/C(=N)N3C(=NC2=O)SN=C3S(C)(=O)=O)c(C)n1-c1ccccc1F	OX1R antag-1 47
COC(=O)C1=CN(c2ccc3c(c2)OCO3)C(N)=C(C#N)C1c1cccc(F)c1 (stereo not drawn)	none (no result: GPR7 antagonist, OX1R antag-1, CHO parental Ca, OX1R antag-2)
Cc1cccc(C(=O)NC(=S)NNC(=O)c2cccs2)c1	none
CS(=O)(=O)Nc1cccc(C2=NN(S(=O)(=O)c3ccc(F)cc3)C(c3cccs3)C2)c1 (stereo not drawn)	GPR7 antagonist 18.9
Cc1ccccc1CS(=O)(=O)c1nnc([C@H](CC(C)C)NC(=O)OC(C)(C)C)o1	CHO parental Ca 43
C=CCc1cccc(/C=N/NC(=O)c2ccccc2OC)c1O	GPR7 antagonist 19
C#CCNC(=O)C[C@H]1C[C@@]2(C(=O)OC)C(=C[C@H](C3CCCC3)O[C@@H]2C)N(CCCCCCCC)C1=O	none (no result: GPR7 antagonist, OX1R antag-1, CHO parental Ca, OX1R antag-2)
COc1ccc(CCNC(=O)c2ccccc2NC(=O)C2=C(C)OCCS2)c(OC)c1	OX1R antag-1 64
